Screens (PubChem BioAssay)
The list is not random: actives were taken first. Their share in the collection is about 2.3%.
TRPC6 inhibitor: inhibitors of mouse TRPC6 channel; B-score at 10 µM; HEK293-TRPC6, membrane potential dye, ACh-evoked depolarization; stronger effect = lower value; AID 2553; Q61143; hit rate 1.1% among 310,000;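 active means B-score under library mean minus 3 SD, initial fluorescence not abnormally high, positive integrated signal ratio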;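 further: B-score derived from integrated fluorescence ratio over the kinetic read; more negative B-score means stronger inhibition of depolarization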
CR mimetic SO: yeast age-related superoxide inhibition as caloric restriction mimetic. S. cerevisiae aged cells, superoxide DHE fluorescence; stronger effect = lower value. superoxide response (% of plate mean), % at 10 µM. hit rate 0.18% among 330,000. AID 2690;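 active means superoxide response under a set limit, about three screen SD below normal, cut at about 65% in these data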;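 further: yeast aged for seven days with compound at 30 °C before DHE staining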
TRPC4 act: opens the mouse TRPC4 cation channel; B-score at 10 µM; HEK293 TRPC4beta/mu-opioid, Fluo4 calcium fluorescence; stronger effect = higher value; AID 2237; hit rate 0.49% among 310,000;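 active means B-score above 5 SD of library B-scores, and initial fluorescence ratio not above library mean plus 5 SD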;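 further: positive B-score marks a calcium rise read as TRPC4 activation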
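Test system: HEK293 cells stably co-expressing mouse TRPC4beta and mu-opioid receptor | Schedule: Fluo4 dye loading 45 min at room temperature, 110 s recording | Measured by: Kinetic Fluo4 calcium fluorescence, 5 s baseline at 1 Hz | Evaluation: B score of integrated ratio | Controls: Buffer (low) and maximal DAMGO (high)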
TRPC4 block: blocks the mouse TRPC4 cation channel | B-score at 10 µM | AID 2247 | HEK293 TRPC4beta/mu-opioid, DAMGO-evoked Fluo4 calcium flux; stronger effect = lower value | hit rate 0.39% among 300,000;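 active means B-score over 3 SD under the library average, no early fluorescence shift, positive overall ratio signal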
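Material: HEK293 cells with stable TRPC4beta plus mu-opioid receptor expression; probe or stimulus: DAMGO in two steps, submaximal then maximal; technique: Fluo4 calcium fluorescence by kinetic imaging, 5 s 1 Hz baseline; measure: integrated fluorescence ratio relative to baseline, converted to per-well B score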
TRPC4 PAM: allosteric potentiators of mouse TRPC4 channel; Q9QUQ5; HEK293 TRPC4beta/mu-opioid, DAMGO EC20, Fluo-4 Ca2+ flux; stronger effect = higher value; B-score at 10 µM; hit rate 0.42% among 310,000; AID 2227;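 active means B-score of calcium response area above 5 SD of library B-scores, with initial fluorescence ratio within 5 SD of library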
TRPC6 act: activators of mouse TRPC6 channel | hit rate 0.13% among 310,000 | B-score at 10 µM | HEK293-TRPC6 membrane potential dye fluorescence; stronger effect = higher value | Q61143 | AID 2550;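 active means B-score of the integrated fluorescence ratio above library mean plus 3 SD, and starting fluorescence ratio within library mean plus 5 SD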;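 further: higher score means more depolarization so channel activation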
Superoxide pick: confirmation of caloric restriction mimetics inhibiting yeast age-related superoxide | S. cerevisiae aging, superoxide DHE fluorescence; stronger effect = lower value | shares compounds with CR mimetic SO | hit rate 1% among 850 | AID 434994 | superoxide response (% of plate), % at 10 µM;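 active means superoxide signal below 65% of the plate average of sample wells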;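 further: cells aged with compound for 7 days at 30 degrees C before staining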
DHE counter: counter-screen for compounds affecting DHE oxidation and fluorescence in yeast | fluorescence response, % at 10 µM | AID 435000 | shares compounds with CR mimetic SO | S. cerevisiae BY4741, flow cytometry; stronger effect = lower value | 850 tested, under 10 active;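 active means fluorescence response below 15%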;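 further: lower means stronger quenching of DHE signal or ROS scavenging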
Large screens that a line does not name were inactive (follow-up assays come after a bar, where shown).

CC1(OC(=O)c2cnc3ccccc3n2)C(=O)C=C2C=C(c3ccc(C#N)cc3)OC=C2C1=O (centres undefined)	none
Cc1ccc(CNC(=O)Cn2nnc(C(=O)Nc3cc(C)ccc3C)c2N)cc1	CR mimetic SO 57 | Superoxide pick inactive | DHE counter inactive
NS(=O)(=O)c1ccc(NC(=O)CCC(=O)N2CCOCC2)cc1	none
O=C(NCc1ccccc1Cl)c1ccc2ccccc2n1	none
Nc1ccccc1N1CCN(C(=O)c2ccccc2)CC1	none | Superoxide pick inactive | DHE counter inactive
CS(=O)(=O)Nc1ccccc1C(=O)N1CCN(c2ccccc2)CC1	none | Superoxide pick inactive | DHE counter inactive
CCN(CC)C(=O)CCn1nc(-c2ccc(C)cc2)c2ccccc2c1=O	CR mimetic SO 37 | Superoxide pick inactive | DHE counter inactive
COc1cc([N+](=O)[O-])ccc1NC(=O)NCC1CCN(Cc2ccc(Cl)cc2)CC1	CR mimetic SO 30 | Superoxide pick inactive | DHE counter inactive
CCCCn1c(-c2csc(CC)c2)n[nH]c1=S	none
Cc1cc(Oc2ccc(=O)n(C)n2)nc(SCCOc2ccccc2)n1	CR mimetic SO 15 | Superoxide pick inactive | DHE counter inactive
CSc1ccccc1C(=O)N1CCN(c2ccc(F)cc2)CC1	none | Superoxide pick inactive | DHE counter inactive
Cc1ccc(Cn2nnc(C(=O)Nc3cc(C)ccc3C)c2N)cc1	none
COc1cc(NC(=O)NCC2CCN(Cc3ccccc3Cl)CC2)cc(OC)c1OC	CR mimetic SO 41 | Superoxide pick inactive | DHE counter inactive
Cc1cc(C)c(S(=O)(=O)Nc2ccc(O)cc2)c(C)c1	none | Superoxide pick inactive | DHE counter inactive
O=C1Nc2cc(C(=O)N3CCN(c4ccccc4F)CC3)ccc2NC1CSCc1ccccc1F (centres undefined)	none
